From ChEMBL document CHEMBL2150881, “JD-5006 and JD-5037: peripherally restricted (PR) cannabinoid-1 receptor blockers related to SLV-319 (Ibipinabant) as metabolic disorder therapeutics devoid of CNS liabilities” (Bioorg Med Chem Lett, 2012)
Calls of active or inactive are those of the source. The rule behind the calls is not given here.

Columns and labels:
Mus musculus [1] = assay: Antidyslipidemic activity in DIO mouse model assessed as reduction in terminal fasting triglyceride level at 3 to 30 mg/kg, po for 21 days; type: functional; design: scale not given: the % may be the effect or the level left; conditions: dose mg/kg 3-30
Summary of the method: (§1)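 Diet-induced obese mice dosed orally at 3, 10 and 30 mg/kg for 21 days alongside vehicle controls. Plasma triglycerides, ALT and terminal liver weight were measured at the end of dosing. p-values were given for each dose.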

Cannabinoid receptor 2 = Cannabinoid receptor 2 (Homo sapiens, UniProt P34972); assay: Displacement of 3[H]ligand from recombinant human CB2 receptor
Summary of the method: (§2)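 Radioligand displacement from human recombinant CB1 and CB2 protein by a [³H] ligand. Initial screen at two concentrations in duplicate, with values >100 nM estimated. Percent inhibition read at 100 nM. IC₅₀ taken from four-point concentration curves run in duplicate.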

Mus musculus [2] = assay: Antidyslipidemic activity in DIO mouse model assessed as reduction in terminal liver weight at 3 to 30 mg/kg, po for 21 days; type: functional; design: scale not given: the % may be the effect or the level left; conditions: dose mg/kg 3-30; summary of the method: as §1
Cannabinoid receptor 1 [3] = biological target: T1, Cannabinoid receptor 1 (Homo sapiens, UniProt P21554); assay: Displacement of 3[H]ligand from recombinant human CB1 receptor; summary of the method: as §2
[4] = (§3) Apparent permeability from basolateral to apical side in MDR expressing MDCK cells by LC-MS-MS analysis; type: ADME, cell-based, Canis lupus familiaris; conditions: dog, MDCK-MDR1
Summary of the method: (§4)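 Permeability measured across MDR-MDCK kidney cell monolayers, giving apparent permeability (Papp) in the apical-to-basolateral and basolateral-to-apical directions.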

Cannabinoid receptor 1 [5] = biological target: T1, Cannabinoid receptor 1; assay: Inverse agonist activity against CB1 receptor expressed in human CHO cells assessed as effect on forskolin-stimulated cAMP level; type: functional, cell-based
[6] = (§5) Apparent permeability from apical to basolateral side in MDR expressing MDCK cells by LC-MS-MS analysis; type: ADME, cell-based, Canis lupus familiaris; conditions: dog, MDCK-MDR1; summary of the method: as §4
Mus musculus [7] = assay: Antidyslipidemic activity in DIO mouse model assessed as reduction in terminal ALT level at 3 to 30 mg/kg, po for 21 days; type: functional; design: scale not given: the % may be the effect or the level left; conditions: dose mg/kg 3-30; summary of the method: as §1
Mus musculus [8] = assay: Antidiabetic activity in high fat diet-fed diabetes mouse model assessed as […] in insulin sensitivity at 20 mg/kg for 7 days by glucose tolerance test; type: functional, organism-based; design: dose 20 mg/kg
Mus musculus [9] = assay: Antidiabetic activity in high fat diet-fed diabetes mouse model assessed as reduction in glucose level at 20 mg/kg for 7 days by glucose tolerance test; type: functional, organism-based; design: dose 20 mg/kg
Summary of the method: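 Mice kept on high-fat diet for 14 weeks were given 20 mg/kg PO for seven days. They were then challenged with glucose at 2 g/kg body weight, and glucose elimination was followed.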

[10] = biological target: Cannabinoid receptor 1 (Mus musculus) (UniProt P47746); conditions: Cerebellum, 30 mg/kg
Mus musculus [11] = assay: In vivo receptor occupancy at CB1 receptor in mouse cerebellum assessed as inhibition of [3H]SR141716A binding at 3 mg/kg, po for 3 days measured after 1 hr post last dose; type: functional
Summary of the method: (§6)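 Chow-fed mice dosed orally once daily at 3 or 30 mg/kg for 3 consecutive days, killed 1 h after the last dose. [3H]SR141716A was given by lateral tail-vein injection 30 min before euthanasia. Hippocampus, cerebellum and brain stem (reference region) were scintillation-counted as DPM/mg. Binding potential = (receptor − reference)/reference. Occupancy (%) = 100 × (vehicle BP − drug BP)/vehicle BP. 5 animals per dose.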

Mus musculus [12] = assay: In vivo receptor occupancy at CB1 receptor in mouse hippocampus assessed as inhibition of [3H]SR141716A binding at 3 mg/kg, po for 3 days measured after 1 hr post last dose; type: functional; summary of the method: as §6
[13] = Drug uptake in chow fed mouse brain at 20 mg/kg, po for 3 days measured after 1 hr post last dose; type: ADME, organism-based; design: dose 20 mg/kg, route oral; conditions: read-out: Drug uptake
Summary of the method: (§7)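 Chow-fed mice were dosed orally at 100 or 20 mg/kg for 3 consecutive days. Plasma and brain were taken 1 h after the last dose. Proteins were precipitated with 3× volume ice-cold acetonitrile containing internal standard, then centrifuged 15 min at 4 °C. Analysis by LC/MS/MS against calibrators in plasma or brain homogenate (1000 to 1.6 nM). Brain is given as ng/gm and also as % of plasma.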

[14] = Plasma concentration in chow fed mouse at 20 mg/kg, po for 3 days measured after 1 hr post last dose; type: ADME, organism-based; design: dose 20 mg/kg, route oral; summary of the method: as §7
Mus musculus [15] = assay: In vivo receptor occupancy at CB1 receptor in mouse hippocampus assessed as inhibition of [3H]SR141716A binding at 30 mg/kg, po for 3 days measured after 1 hr post last dose; type: functional; summary of the method: as §6
Mus musculus [16] = assay: Antidyslipidemic activity in DIO mouse model assessed as reduction in terminal fasting triglyceride level at 30 mg/kg, po for 21 days; type: functional; design: scale not given: the % may be the effect or the level left; summary of the method: as §1
Mus musculus [17] = assay: Antidyslipidemic activity in DIO mouse model assessed as reduction in terminal fasting triglyceride level at 3 mg/kg, po for 21 days; type: functional; design: scale not given: the % may be the effect or the level left; summary of the method: as §1
MDCK [18] = assay: Efflux ratio of permeability from […] in MDR expressing MDCK cells; type: ADME, cell-based, Canis lupus familiaris; conditions: dog, mdck
MDCK [19] = assay: as §3; type: ADME, cell-based, Canis lupus familiaris; conditions: dog, mdck; summary of the method: as §4
MDCK [20] = assay: as §5; type: ADME, cell-based, Canis lupus familiaris; conditions: dog, mdck; summary of the method: as §4

T1 sequence (P21554 whole entry): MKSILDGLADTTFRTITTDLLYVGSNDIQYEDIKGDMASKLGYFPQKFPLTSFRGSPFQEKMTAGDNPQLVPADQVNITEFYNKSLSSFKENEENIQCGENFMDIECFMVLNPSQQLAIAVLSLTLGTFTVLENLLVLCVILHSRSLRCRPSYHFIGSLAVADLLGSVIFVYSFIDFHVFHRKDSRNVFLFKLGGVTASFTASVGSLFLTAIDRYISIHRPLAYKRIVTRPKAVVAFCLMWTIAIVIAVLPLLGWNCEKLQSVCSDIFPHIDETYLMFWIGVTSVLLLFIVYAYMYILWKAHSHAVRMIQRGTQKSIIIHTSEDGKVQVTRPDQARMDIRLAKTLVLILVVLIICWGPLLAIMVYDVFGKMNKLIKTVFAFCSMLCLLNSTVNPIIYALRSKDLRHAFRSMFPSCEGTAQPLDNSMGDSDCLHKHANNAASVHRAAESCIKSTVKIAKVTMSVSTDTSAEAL
Cannabinoid receptor 2, sequence (P34972 whole entry): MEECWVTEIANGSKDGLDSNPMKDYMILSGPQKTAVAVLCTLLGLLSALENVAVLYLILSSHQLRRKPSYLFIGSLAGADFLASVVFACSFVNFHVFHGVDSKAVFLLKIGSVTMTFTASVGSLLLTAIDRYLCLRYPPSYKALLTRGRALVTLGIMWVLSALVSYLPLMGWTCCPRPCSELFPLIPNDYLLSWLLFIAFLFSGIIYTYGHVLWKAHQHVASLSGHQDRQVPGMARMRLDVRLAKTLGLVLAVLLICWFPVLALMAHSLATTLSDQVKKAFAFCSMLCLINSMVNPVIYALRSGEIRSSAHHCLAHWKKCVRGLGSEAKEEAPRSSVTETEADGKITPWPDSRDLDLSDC
Cannabinoid receptor 1 (Mus musculus), sequence (P47746 whole entry): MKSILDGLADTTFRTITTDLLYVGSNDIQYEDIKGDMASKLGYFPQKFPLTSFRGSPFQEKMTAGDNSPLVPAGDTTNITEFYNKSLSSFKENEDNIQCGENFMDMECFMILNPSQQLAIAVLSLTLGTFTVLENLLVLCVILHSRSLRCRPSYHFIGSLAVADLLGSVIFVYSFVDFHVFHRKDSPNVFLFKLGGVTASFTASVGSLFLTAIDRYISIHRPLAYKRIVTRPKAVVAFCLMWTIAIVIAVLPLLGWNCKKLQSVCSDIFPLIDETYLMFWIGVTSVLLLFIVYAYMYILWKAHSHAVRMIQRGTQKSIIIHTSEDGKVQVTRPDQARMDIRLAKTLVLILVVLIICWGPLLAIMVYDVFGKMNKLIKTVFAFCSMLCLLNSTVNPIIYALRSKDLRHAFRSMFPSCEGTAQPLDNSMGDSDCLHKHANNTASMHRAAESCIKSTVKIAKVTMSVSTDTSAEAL

| Compound | IC50 (Cannabinoid receptor 2) [nM] | Activity (Mus musculus [2]) [%] | IC50 (Cannabinoid receptor 1 [3]) [nM] | Activity (Mus musculus [7]) [%] | Activity (Mus musculus [8]) | Activity (Mus musculus [9]) | Occ [10] [%] | Occ (Mus musculus [11]) [%] | Occ (Mus musculus [12]) [%] | Occ (Mus musculus [15]) [%] | further results |
| --- | --- | --- | --- | --- | --- | --- | --- | --- | --- | --- | --- |
| NC(=O)CN/C(=N\S(=O)(=O)c1ccc(Cl)cc1)N1CC(c2ccccc2)C(c2ccc(Cl)cc2)=N1 (racemic) [listing 1 of 2 here] | 5000 | 17 | 18 | 49 |  |  |  |  |  |  | Activity (Mus musculus [1]): 26%; Papp B→A [4]: 60.5 ×10⁻⁶ cm/s; IC50 (Cannabinoid receptor 1 [5]): 18 nM; Papp A→B [6]: 1.8 ×10⁻⁶ cm/s |
| NC(=O)CN/C(=N\S(=O)(=O)c1ccc(Cl)cc1)N1CC(c2ccccc2)C(c2ccc(Cl)cc2)=N1 (racemic) [listing 2 of 2 here] |  |  |  |  | Active | Active |  |  |  |  |  |
| Cc1c(C(=O)NN2CCCCC2)nn(-c2ccc(Cl)cc2Cl)c1-c1ccc(Cl)cc1 [RIMONABANT] |  |  |  |  | Active | Active | 87 | 12 | 10 | 100 | concentration at 1 h [13]: 1080 ng/g; concentration at 1 h [14]: 1200 ng/mL |
| CN/C(=N\S(=O)(=O)c1ccc(Cl)cc1)N1CC(c2ccccc2)C(c2ccc(Cl)cc2)=N1 (racemic) [RAC-IBIPINABANT] |  | 25 |  | 56 |  |  | 102 | 15 | 15 | 100 | Activity (Mus musculus [16]): 19%; Activity (Mus musculus [17]): 22% |
| NC(=O)CNC(=O)CN/C(=N\S(=O)(=O)c1ccc(Cl)cc1)N1CC(c2ccccc2)C(c2ccc(Cl)cc2)=N1 (stereo unspecified) | > 5000 |  | 25 |  |  |  |  |  |  |  | Ratio (MDCK [18]): 112; Papp (MDCK [19]): 22.3 ×10⁻⁶ cm/s; Papp (MDCK [20]): 0.2 ucm/s |
